# Source: ChEMBL document CHEMBL2176909, “Kaurenoic acid from Sphagneticola trilobata Inhibits Inflammatory Pain: effect on cytokine production and activation of the NO-cyclic GMP-protein kinase G-ATP-sensitive potassium channel signaling pathway” (J Nat Prod, 2012)
# The source made the active and inactive calls.
# Tests used:
# Mus musculus [1] = assay: Antihyperalgesic activity in complete Freund's adjuvant-induced Swiss mouse pain model assessed as paw withdrawal latency at 10 mg/kg, po starting 1 hr post challenge for 7 days measured after 2 to 7 days by electronic pressure-meter test; type: functional, organism-based; set-up: dose 10 mg/kg
# In short: (§1)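 Male Swiss mice injected intraplantar with CFA (10 μL/paw). Dosing is daily from 1 h after CFA for 7 days, either 10 mg/kg po or indomethacin 5 mg/kg ip. Electronic pressure-meter Δ withdrawal threshold (g) measured every 24 h. n = 6.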
# Mus musculus [2] = assay: Antinociceptive activity against formalin-induced pain in Swiss mouse assessed as inhibition of paw licking at 10 mg/kg, po administered 30 mins prior to formalin challenge; type: functional, organism-based; set-up: dose 10 mg/kg
# In short: (§2)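 Swiss mice dosed 10 mg/kg po 30 min before intraplantar formalin (25 μL of 1.5% in saline). Flinches and licking time counted over 0–30 min in 5-min bins and reported as 0–15 and 15–30 min phases. n = 6.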
# Mus musculus [3] = assay: Antihyperalgesic activity in carrageenan-induced mechanical hyperalgesia Swiss mouse model assessed as paw withdrawal latency at 10 mg/kg, po administered 30 mins prior to challenge measured after 1 to 5 hrs post challenge by electronic pressure-meter test in presence of 30 mg/kg L-NAME; type: functional, organism-based
# In short: (§3)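 Swiss mice given L-NAME (10–90 mg/kg ip) 60 min before 10 mg/kg po. Intraplantar carrageenin (100 μg/paw) 30 min later. Mechanical threshold by electronic pressure-meter at 5 h, reported as Δ withdrawal threshold (g). n = 5.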
# Mus musculus [4] = assay: Antihyperalgesic activity against thermal hyperalgesia in Swiss mouse assessed as increase in thermal nociceptive threshold at 10 mg/kg, po after 1.5 to 5.5 hrs by hot plate test; type: functional, organism-based; set-up: dose 10 mg/kg
# In short: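 Male Swiss mice (25–30 g), 10 mg/kg po. Hot plate at 55 °C inside a glass cylinder. Two baseline latencies taken ≥10 min apart, then latency read at 1.5, 3.5 and 5.5 h after dosing. Endpoint is jumping or paw licking, with a 30 s cutoff.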
# Mus musculus [5] = assay: Antiinflammatory activity in Swiss mouse model assessed as inhibition of carrageenan-induced IL-1beta production in cutaneous plantar tissue at 10 mg/kg, po administered 30 mins prior to challenge measured 3 hrs post challenge by ELISA; type: functional, organism-based; set-up: dose 10 mg/kg
# In short: (§4)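 Swiss mice given 10 mg/kg po 30 min before intraplantar carrageenin (100 μg/paw). At 3 h, plantar skin is removed under terminal anesthesia and homogenized in buffer with protease inhibitors. IL-1β and TNF-α measured by ELISA, as pg/paw. Saline-injected paws serve as controls. n = 5.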
# Mus musculus [6] = assay: Antihyperalgesic activity in PGE2-induced mechanical hyperalgesia Swiss mouse model assessed as paw withdrawal latency at 10 mg/kg, po administered 30 mins prior to challenge measured at 3 hrs post compound treatment by electronic pressure-meter test; type: functional, organism-based; set-up: dose 10 mg/kg
# In short: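 Male Swiss mice given 10 mg/kg po (vehicle 2% DMSO in saline) 30 min before intraplantar PGE2 (100 ng/paw). Electronic pressure-meter test 3 h after stimulus, each value the mean of three readings. Result is Δ withdrawal threshold (g), zero-time mean subtracted. n = 5.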
# Mus musculus [7] = assay: Hepatotoxicity in Swiss mouse assessed as change in plasma AST level at 10 mg/kg, po for 7 days measured over 7 days relative to vehicle-treated control; type: toxicity, organism-based; set-up: dose 10 mg/kg, route oral; details: in vivo, 168 h
# In short: (§5)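 Mice dosed po daily for 7 days: vehicle (2% DMSO/saline or Tris/HCl pH 8.0), 10 mg/kg, or indomethacin 2.5 mg/kg. Heparinized blood is drawn under terminal anesthesia, and plasma AST and ALT are measured with a diagnostic kit. n = 8.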
# Mus musculus [8] = assay: Toxicity in Swiss mouse assessed as effect on muscle-relaxing effect at 10 mg/kg, po after 1.5 to 5.5 hrs by roto-rod test; type: organism-based; set-up: dose 10 mg/kg, route oral; details: in vivo
# In short: (§6)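 Rota-rod turning at 22 rpm. Mice are pre-selected 24 h earlier by staying on for two 120 s periods. Dosing is vehicle (20% Tween 80/saline) or 10 mg/kg po, with testing at 1.5, 3.5 and 5.5 h and a 120 s cutoff. n = 6.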
# Mus musculus [9] = assay: Antihyperalgesic activity in po dosed carrageenan-induced mechanical hyperalgesia Swiss mouse model assessed as paw withdrawal latency administered 30 mins prior to challenge by electronic pressure-meter test; type: functional, organism-based
# In short: (§7)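 Male Swiss mice dosed po (1–10 mg/kg, 2% DMSO in saline) 30 min before intraplantar carrageenin (100 μg/paw). Control indomethacin 5 mg/kg ip given 40 min before. Electronic pressure-meter readings at 1, 3 and 5 h, mean of three. Δ withdrawal threshold (g) is the post-stimulus reading minus zero-time. n = 5.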
# Mus musculus [10] = assay: Toxicity in Swiss mouse assessed as sedative effect at 10 mg/kg, po after 1.5 to 5.5 hrs by roto-rod test; type: organism-based; set-up: dose 10 mg/kg, route oral; details: in vivo; in short: as §6
# Mus musculus [11] = assay: Antihyperalgesic activity in complete Freund's adjuvant-induced Swiss mouse pain model assessed as paw withdrawal latency at 10 mg/kg, po starting 1 hr post challenge for 7 days measured on day 1 post challenge by electronic pressure-meter test; type: functional, organism-based; set-up: dose 10 mg/kg; in short: as §1
# Mus musculus [12] = assay: Antihyperalgesic activity in carrageenan-induced mechanical hyperalgesia Swiss mouse model assessed as paw withdrawal latency at 10 mg/kg, po administered 30 mins prior to challenge measured after 1 to 5 hrs post challenge by electronic pressure-meter test; type: functional, organism-based; set-up: dose 10 mg/kg; in short: as §7
# Mus musculus [13] = assay: Antihyperalgesic activity in carrageenan-induced mechanical hyperalgesia Swiss mouse model assessed as paw withdrawal latency at 10 mg/kg, po administered 30 mins prior to challenge measured after 1 to 5 hrs post challenge by electronic pressure-meter test in presence of 10 mg/kg L-NAME; type: functional, organism-based; in short: as §3
# Mus musculus [14] = assay: Antihyperalgesic activity in carrageenan-induced mechanical hyperalgesia Swiss mouse model assessed as paw withdrawal latency at 10 mg/kg, po administered 30 mins prior to challenge measured after 1 to 5 hrs post challenge by electronic pressure-meter test in presence of PKG inhibitor KT5823; type: functional, organism-based; set-up: dose 10 mg/kg
# In short: (§8)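 Pretreatment ip: ODQ 0.3 mg/kg in 2% DMSO/saline at 30 min, KT5823 0.5 μg/mouse in 2% DMSO/saline at 5 min, or glybenclamide 0.3 mg/kg in 5% Tween 80/saline at 45 min. Each is followed by 10 mg/kg po, then intraplantar carrageenin (100 μg/paw) 30 min later. Pressure-meter Δ threshold (g) at 1, 3 and 5 h. n = 5.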
# Mus musculus [15] = assay: Antihyperalgesic activity in carrageenan-induced mechanical hyperalgesia Swiss mouse model assessed as paw withdrawal latency at 3 mg/kg, po administered 30 mins prior to challenge measured after 1 to 3 hrs post stimulus by electronic pressure-meter test; type: functional, organism-based; set-up: dose 3 mg/kg; in short: as §7
# Mus musculus [16] = assay: Antinociceptive activity in po dosed Swiss mouse assessed as inhibition of acetic acid-induced writhing administered 30 mins prior to acetic acid challenge; type: functional, organism-based
# In short: (§9)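 Mice dosed ip or po (3–30 mg/kg, 2% DMSO in saline) 30 min before ip acetic acid (0.8% v/v, 10 mL/kg). Indomethacin 5 mg/kg ip given 40 min before. Cumulative writhing score over 20 min. n = 6.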
# Mus musculus [17] = assay: Antiinflammatory activity in Swiss mouse model assessed as inhibition of carrageenan-induced TNFalpha production in cutaneous plantar tissue at 10 mg/kg, po administered 30 mins prior to challenge measured 3 hrs post challenge by ELISA; type: functional, organism-based; set-up: dose 10 mg/kg; in short: as §4
# Mus musculus [18] = assay: Antiinflammatory activity in complete Freund's adjuvant-induced Swiss mouse pain model assessed as inhibition of paw licking at 10 mg/kg, po administered 30 mins prior to challenge; type: functional, organism-based; set-up: dose 10 mg/kg
# In short: (§10)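 10 mg/kg po (or vehicle) given 30 min before intraplantar CFA (10 μL/paw) in Swiss mice. Paw flinches and licking time counted over 30 min as cumulative totals. n = 6.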
# Mus musculus [19] = assay: Antihyperalgesic activity in carrageenan-induced mechanical hyperalgesia Swiss mouse model assessed as paw withdrawal latency at 10 mg/kg, po administered 30 mins prior to challenge measured after 1 to 5 hrs post challenge by electronic pressure-meter test in presence of soluble […] inhibitor ODQ; type: functional, organism-based; set-up: dose 10 mg/kg; in short: as §8
# Mus musculus [20] = assay: Antihyperalgesic activity in carrageenan-induced mechanical hyperalgesia Swiss mouse model assessed as paw withdrawal latency at 10 mg/kg, po administered 30 mins prior to challenge measured after 1 to 5 hrs post challenge by electronic pressure-meter test in presence of glibenclamide; type: functional, organism-based; set-up: dose 10 mg/kg; in short: as §8
# Mus musculus [21] = assay: Antiinflammatory activity in complete Freund's adjuvant-induced Swiss mouse pain model assessed as inhibition of paw flinching at 10 mg/kg, po administered 30 mins prior to challenge; type: functional, organism-based; set-up: dose 10 mg/kg; in short: as §10
# Mus musculus [22] = assay: Antihyperalgesic activity in carrageenan-induced mechanical hyperalgesia Swiss mouse model assessed as paw withdrawal latency at 10 mg/kg, po administered 30 mins prior to challenge measured after 1 to 5 hrs post stimulus by electronic pressure-meter test; type: functional, organism-based; set-up: dose 10 mg/kg; in short: as §7
# Mus musculus [23] = assay: Antinociceptive activity in Swiss mouse assessed as inhibition of acetic acid-induced writhing at 3 to 30 mg/kg, ip administered 30 mins prior to acetic acid challenge; type: functional, organism-based; in short: as §9
# Mus musculus [24] = assay: Antihyperalgesic activity in carrageenan-induced mechanical hyperalgesia Swiss mouse model assessed as paw withdrawal latency at 10 mg/kg, po administered 30 mins prior to challenge measured after 1 to 5 hrs post challenge by electronic pressure-meter test in presence of 90 mg/kg L-NAME; type: functional, organism-based; in short: as §3
# Mus musculus [25] = assay: Antinociceptive activity in Swiss mouse assessed as inhibition of PBQ-induced writhing at 10 mg/kg, po administered 30 mins prior to PBQ challenge; type: functional, organism-based; set-up: dose 10 mg/kg
# In short: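 Swiss mice dosed po (10 mg/kg) 30 min before ip PBQ (1890 μg/kg in 2% DMSO/saline). Indomethacin 5 mg/kg ip given 40 min before. Cumulative writhing score over 20 min. n = 6.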
# Mus musculus [26] = assay: Hepatotoxicity in Swiss mouse assessed as change in plasma ALT level at 10 mg/kg, po for 7 days measured over 7 days relative to vehicle-treated control; type: toxicity, organism-based; set-up: dose 10 mg/kg, route oral; details: in vivo, 168 h; in short: as §5
# Mus musculus [27] = assay: Antinociceptive activity against formalin-induced pain in Swiss mouse assessed as inhibition of paw flinching at 10 mg/kg, po administered 30 mins prior to formalin challenge; type: functional, organism-based; set-up: dose 10 mg/kg; in short: as §2
# Mus musculus [28] = assay: Gastrointestinal toxicity in Swiss mouse assessed as increase in stomach MPO activity at 10 mg/kg, po for 7 days measured over 7 days relative to vehicle-treated control; type: organism-based; set-up: dose 10 mg/kg, route oral; details: in vivo, 168 h
# In short: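 Mice dosed po daily for 7 days: vehicle (2% DMSO/saline or Tris/HCl pH 8.0), 10 mg/kg, or indomethacin 2.5 mg/kg. Stomach is homogenized in 50 mM phosphate buffer pH 6.0 with 0.5% HTAB. Supernatant is reacted with o-dianisidine/H2O2 and read at 450 nm. Results expressed as neutrophils ×10^4/mg tissue from a neutrophil standard curve. n = 8.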
# Mus musculus [29] = assay: Antihyperalgesic activity in carrageenan-induced mechanical hyperalgesia Swiss mouse model assessed as paw withdrawal latency at 1 mg/kg, po administered 30 mins prior to challenge by electronic pressure-meter test; type: functional, organism-based; set-up: dose 1 mg/kg; in short: as §7
compound,measurement,setting,value
C=C1C[C@@]23CC[C@H]4[C@@](C)(CCC[C@@]4(C)C(=O)O)[C@@H]2CC[C@@H]1C3 [KAURENOIC ACID],Activity,Mus musculus [1],Active
same,inhibition,Mus musculus [2],Active
same,Activity,Mus musculus [3],inactive
same,Activity,Mus musculus [4],inactive
same,inhibition,Mus musculus [5],Active
same,Activity,Mus musculus [6],Active
same,Activity,Mus musculus [7],Non-toxic
same,Activity,Mus musculus [8],Non-toxic
same,Activity,Mus musculus [9],Dose-dependent effect
same,Activity,Mus musculus [10],Non-toxic
same,Activity,Mus musculus [11],inactive
same,Activity,Mus musculus [12],Active
same,Activity,Mus musculus [13],Active
same,Activity,Mus musculus [14],inactive
same,Activity,Mus musculus [15],Active
same,inhibition,Mus musculus [16],Dose-dependent effect
same,inhibition,Mus musculus [17],Active
same,inhibition,Mus musculus [18],Active
same,Activity,Mus musculus [19],inactive
same,Activity,Mus musculus [20],inactive
same,inhibition,Mus musculus [21],Active
same,Activity,Mus musculus [22],Active
same,inhibition,Mus musculus [23],Active
same,Activity,Mus musculus [24],inactive
same,inhibition,Mus musculus [25],Active
same,Activity,Mus musculus [26],Non-toxic
same,inhibition,Mus musculus [27],Active
same,Activity,Mus musculus [28],Non-toxic
same,Activity,Mus musculus [29],inactive
